Measured values: ChEMBL document CHEMBL4130342, “New semi-synthetic analogs of oleuropein show improved anticancer activity in vitro and in vivo” (Eur J Med Chem, 2017)
Each block holds one compound with its values, some of them ahead of it.

Columns and labels:
[1] = Antiproliferative activity against human FM3 cells after 72 hrs by MTT reduction assay; format: functional, cell-based
How it was run: (§1)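 MTT reduction assay; adherent lines left to adhere overnight, suspension lines (HL-60, K562) seeded on the day. […] Incubation was 72 h at 37°C, with MTT added for the last 4 h. OD read at 545 nm (reference 690 nm). IC50 from 100(A0-A)/A0=50; means ± SD of 3 independent experiments.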

[2] = tested on: HCT-116; experiment: Antiproliferative activity against human HCT116 cells after 72 hrs by MTT reduction assay; format: functional, cell-based; conditions: HCT-116, 72 h
How it was run: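 MTT reduction assay; adherent lines left to adhere overnight, suspension lines (HL-60, K562) seeded on the day. Incubation was 72 h at 37°C, with MTT added for the last 4 h.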

[3] = tested on: HeLa; experiment: Antiproliferative activity against human HeLa cells after 72 hrs by MTT reduction assay; format: functional, cell-based; how it was run: as §1
[4] = tested on: MCF7; experiment: Antiproliferative activity against human MCF7 cells after 72 hrs by MTT reduction assay; format: functional, cell-based; conditions: MCF7, 72 h; how it was run: as §1
[5] = tested on: SK-BR-3; experiment: Antiproliferative activity against human SKBR3 cells after 72 hrs by MTT reduction assay; format: functional, cell-based; conditions: SK-BR-3, 72 h; how it was run: as §1
[6] = tested on: HL-60; experiment: Antiproliferative activity against human HL60 cells after 72 hrs by MTT reduction assay; format: functional, cell-based; conditions: HL-60, 72 h; how it was run: as §1
[7] = tested on: K562; experiment: Antiproliferative activity against human K562 cells after 72 hrs by MTT reduction assay; format: functional, cell-based; conditions: K562, 72 h; how it was run: as §1
[8] = tested on: B16-F1; experiment: Antiproliferative activity against mouse B16-F1 cells after 72 hrs by MTT reduction assay; format: functional, cell-based; conditions: B16-F1, 72 h; how it was run: as §1
[9] = tested on: PBMC; experiment: Induction of apoptosis in human PBMC at 2 ug/ml after 24 hrs by propidium iodide staining-based flow cytometric method; format: cell-based
[10] = tested on: PBMC; experiment: Induction of apoptosis in human PBMC assessed as early apoptotic cells at 25 ug/ml after 24 hrs by propidium iodide staining-based flow cytometric method (reference value: 0.1%); format: cell-based
[11] = tested on: PBMC; experiment: Induction of apoptosis in human PBMC assessed as late apoptotic cells at 25 ug/ml after 24 hrs by propidium iodide staining-based flow cytometric method (reference value: 0.6%); format: cell-based
[12] = tested on: PBMC; experiment: Induction of apoptosis in human PBMC assessed as necrotic cells at 25 ug/ml after 24 hrs by propidium iodide staining-based flow cytometric method (reference value: 1%); format: cell-based
[13] = tested on: B16-F1; experiment: Induction of apoptosis in mouse B16-F1 cells assessed as early apoptotic cells at 25 ug/ml after 24 hrs by propidium iodide staining-based flow cytometric method (reference value: 0.5%); format: functional
[14] = tested on: B16-F1; experiment: Induction of apoptosis in mouse B16-F1 cells assessed as late apoptotic cells at 25 ug/ml after 24 hrs by propidium iodide staining-based flow cytometric method (reference value: 0.9%); format: functional
[15] = tested on: B16-F1; experiment: Induction of apoptosis in mouse B16-F1 cells assessed as necrotic cells at 25 ug/ml after 24 hrs by propidium iodide staining-based flow cytometric method (reference value: 0.4%); format: functional
[16] = tested on: B16-F1; experiment: Induction of apoptosis in mouse B16-F1 cells assessed as early apoptotic cells at 25 ug/ml after 48 hrs by propidium iodide staining-based flow cytometric method (reference value: 0.2%); format: functional
[17] = tested on: B16-F1; experiment: Induction of apoptosis in mouse B16-F1 cells assessed as late apoptotic cells at 25 ug/ml after 48 hrs by propidium iodide staining-based flow cytometric method (reference value: 0.5%); format: functional
[18] = tested on: B16-F1; experiment: Induction of apoptosis in mouse B16-F1 cells assessed as necrotic cells at 25 ug/ml after 48 hrs by propidium iodide staining-based flow cytometric method (reference value: 1%); format: functional
[19] = tested on: B16-F1; experiment: Induction of apoptosis in mouse B16-F1 cells assessed as early apoptotic cells at 25 ug/ml after 72 hrs by propidium iodide staining-based flow cytometric method (reference value: 0.4%); format: functional
[20] = tested on: B16-F1; experiment: Induction of apoptosis in mouse B16-F1 cells assessed as late apoptotic cells at 25 ug/ml after 72 hrs by propidium iodide staining-based flow cytometric method (reference value: 1.4%); format: functional

Compound: C/C=C1/[C@H](O[C@@H]2O[C@H](CO)[C@@H](O)[C@H](O)[C@H]2O)OC=C(C(=O)OC)[C@H]1CC(=O)OCCc1ccccc1 (stereo in doubt)
IC50 [1]: 28 µM | IC50 [2]: 25.3 µM | IC50 [3]: 18.5 µM | IC50 [4]: 19.3 µM | IC50 [5]: 11 µM | IC50 [6]: 10.3 µM | IC50 [7]: 20 µM | IC50 [8]: 41 µM

Compound: C/C=C1/[C@H](O[C@@H]2O[C@H](CO)[C@@H](O)[C@H](O)[C@H]2O)OC=C(C(=O)OC)[C@H]1CC(=O)OCCC(C)C (stereo in doubt)
IC50 [1]: 27.7 µM | IC50 [2]: 26.7 µM | IC50 [3]: 19.5 µM | IC50 [4]: 21.3 µM | IC50 [5]: 9.02 µM | IC50 [6]: 9.83 µM | IC50 [7]: 18 µM | IC50 [8]: 39.1 µM

Compound: C/C=C1/[C@H](O[C@@H]2O[C@H](CO)[C@@H](O)[C@H](O)[C@H]2O)OC=C(C(=O)O)[C@H]1CC(=O)O
IC50 [1]: > 50 µM | IC50 [2]: > 50 µM | IC50 [3]: > 50 µM | IC50 [4]: > 50 µM | IC50 [5]: > 50 µM | IC50 [6]: > 50 µM | IC50 [7]: > 50 µM | IC50 [8]: > 50 µM

Compound: C/C=C1/[C@H](O[C@@H]2O[C@H](CO)[C@@H](O)[C@H](O)[C@H]2O)OC=C(C(=O)OC)[C@H]1CC(=O)OCCC1CCCCC1 (stereo in doubt)
IC50 [1]: 9.33 µM | IC50 [2]: 13.7 µM | IC50 [3]: 5.6 µM | IC50 [4]: 5 µM | IC50 [5]: 2 µM | IC50 [6]: 0.48 µM | IC50 [7]: 0.85 µM | Activity [9]: > 30% | IC50 [8]: 5.04 µM

Compound: COc1cccc2c1C(=O)c1c(O)c3c(c(O)c1C2=O)C[C@@](O)(C(=O)CO)C[C@@H]3O[C@H]1C[C@H](N)[C@H](O)[C@H](C)O1 [DOXORUBICIN]
IC50 [1]: 0.217 µM | IC50 [3]: 0.221 µM | IC50 [5]: 0.202 µM | IC50 [6]: 0.017 µM | IC50 [7]: 0.018 µM | Activity [10]: 0% | Activity [11]: 4.6% | Activity [12]: 46.2% | IC50 [8]: 0.23 µM | Activity [13]: 23.4% | Activity [14]: 1.5% | Activity [15]: 1.1% | Activity [16]: 57.5% | Activity [17]: 2% | Activity [18]: 0.9% | Activity [19]: 71.5% | Activity [20]: 8.1%

More lines, in order of falling IC50 [3], values ahead:

IC50 [2]: 26 µM | IC50 [3]: 21 µM | IC50 [4]: 18.7 µM | IC50 [5]: 11.5 µM | IC50 [6]: 10 µM | IC50 [7]: 16 µM | IC50 [8]: 43 µM
Compound: C/C=C1/[C@H](O[C@@H]2O[C@H](COC(C)=O)[C@@H](OC(C)=O)[C@H](OC(C)=O)[C@H]2OC(C)=O)OC=C(C(=O)OC)[C@H]1CC(=O)OCCc1ccccc1 (stereo in doubt)
IC50 [1]: 29.3 µM

IC50 [2]: 25.7 µM | IC50 [3]: 17.5 µM | IC50 [4]: 15 µM | IC50 [5]: 6.6 µM | IC50 [6]: 10.7 µM | IC50 [7]: 8.5 µM | IC50 [8]: 44 µM
Compound: C/C=C1/[C@H](O[C@@H]2O[C@H](COC(C)=O)[C@@H](OC(C)=O)[C@H](OC(C)=O)[C@H]2OC(C)=O)OC=C(C(=O)OC)[C@H]1CC(=O)OCCC (stereo in doubt)
IC50 [1]: 29 µM

IC50 [2]: 21 µM | IC50 [3]: 17 µM | IC50 [4]: 9.66 µM | IC50 [5]: 3.81 µM | IC50 [6]: 8 µM | IC50 [7]: 7 µM | IC50 [8]: 34 µM
Compound: C/C=C1/[C@H](O[C@@H]2O[C@H](COC(C)=O)[C@@H](OC(C)=O)[C@H](OC(C)=O)[C@H]2OC(C)=O)OC=C(C(=O)OC)[C@H]1CC(=O)OCCCCCCCCCCCCCCCC
IC50 [1]: 27 µM
